Data on one compound can be found in ChEMBL document CHEMBL4024770, “Augmentation of Anticancer Drug Efficacy in Murine Hepatocellular Carcinoma Cells by a Peripherally Acting Competitive N-Methyl-d-aspartate (NMDA) Receptor Antagonist” (J Med Chem, 2017).

A short description of data set [1]: Displacement of [3H]-CGP-39653 from NMDA receptor in Sprague-Dawley rat brain synaptosomes after 60 mins by scintillation counting method. Type of data set: subcellular. In general terms: In a radioligand displacement assay an active substance lowers the binding of a labelled ligand.
In data set [2] the target is Glutamate NMDA receptor; Grin1/Grin2c (Rattus norvegicus, UniProt P35439+Q00961). Briefly: Antagonist activity at recombinant rat GluN1a/GluN2C expressed in Xenopus laevis oocytes assessed as inhibition of glycine/glutamate-mediated current responses by two-electrode voltage clamp method. Type of data set: cell-based. In short, it runs like this: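 Xenopus oocytes were injected with rat GluN1 and GluN2A–D cRNA (1:2) and recorded 2–6 days later by TEVC at room temperature, −40 mV, in Ba2+-containing recording solution, pH 7.4. Currents were evoked by 100 μM glycine plus glutamate at 2–3× EC50: 10 μM for GluN2A, 3 μM for GluN2B and GluN2C, 1 μM for GluN2D. IC50 from Hill fits per oocyte; Ki estimated.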
Sequence of Glutamate NMDA receptor; Grin1/Grin2c (Q00961 whole entry, other chains not shown): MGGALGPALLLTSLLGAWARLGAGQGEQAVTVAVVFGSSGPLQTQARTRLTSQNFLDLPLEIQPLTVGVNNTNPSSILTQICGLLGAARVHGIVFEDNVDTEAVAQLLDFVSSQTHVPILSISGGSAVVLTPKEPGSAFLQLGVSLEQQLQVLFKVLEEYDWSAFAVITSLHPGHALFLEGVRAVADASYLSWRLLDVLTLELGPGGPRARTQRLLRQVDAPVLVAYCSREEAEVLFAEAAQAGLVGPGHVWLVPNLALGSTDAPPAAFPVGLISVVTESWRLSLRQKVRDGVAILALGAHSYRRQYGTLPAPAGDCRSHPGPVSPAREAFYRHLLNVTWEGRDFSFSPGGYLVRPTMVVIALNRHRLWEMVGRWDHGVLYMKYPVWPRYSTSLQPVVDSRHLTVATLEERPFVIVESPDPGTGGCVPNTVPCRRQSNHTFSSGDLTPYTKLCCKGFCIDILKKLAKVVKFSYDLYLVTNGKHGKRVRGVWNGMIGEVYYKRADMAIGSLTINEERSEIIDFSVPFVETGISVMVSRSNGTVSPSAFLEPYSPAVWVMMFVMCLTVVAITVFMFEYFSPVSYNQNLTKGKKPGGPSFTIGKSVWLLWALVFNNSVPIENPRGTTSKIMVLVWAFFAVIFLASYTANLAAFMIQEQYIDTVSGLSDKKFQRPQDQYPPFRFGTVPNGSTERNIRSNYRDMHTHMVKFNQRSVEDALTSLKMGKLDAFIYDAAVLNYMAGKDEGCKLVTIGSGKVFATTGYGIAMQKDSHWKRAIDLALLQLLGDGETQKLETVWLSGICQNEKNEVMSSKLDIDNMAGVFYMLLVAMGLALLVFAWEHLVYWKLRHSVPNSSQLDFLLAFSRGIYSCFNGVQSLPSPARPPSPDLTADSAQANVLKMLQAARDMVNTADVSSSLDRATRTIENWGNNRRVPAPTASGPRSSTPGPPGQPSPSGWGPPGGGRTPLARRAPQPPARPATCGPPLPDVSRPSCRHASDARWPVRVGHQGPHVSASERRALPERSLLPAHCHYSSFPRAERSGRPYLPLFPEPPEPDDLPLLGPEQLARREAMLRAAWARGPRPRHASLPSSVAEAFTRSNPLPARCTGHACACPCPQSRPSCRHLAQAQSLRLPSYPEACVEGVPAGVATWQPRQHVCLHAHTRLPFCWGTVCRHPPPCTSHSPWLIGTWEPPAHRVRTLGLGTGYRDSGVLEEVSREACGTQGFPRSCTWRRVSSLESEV

Data set [3] has as its system Plasma. Briefly: Tmax in mouse plasma at 10 mg/kg, ip administered as bolus dose by LC-MS/MS analysis. To be noted: in vivo. It is filed as ADME, organism-based. Put shortly: (§1)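 Adult male mice (25 ± 5 g) given a single 10 mg/kg i.p. bolus, prepared as a 5.0 mM solution in 0.9% NaCl. Animals were decapitated at five time points between 10 and 240 min. Plasma was precipitated with acetonitrile containing internal standard. Brain and liver were homogenized in water (1:3) and precipitated the same way. Analysis by LC-MS/MS, with AUC0–240, Cmax, tmax, t½β and liver/plasma ratio derived from the concentration-time data.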

For data set [4], the system named is Liver. Briefly: Cmax in mouse liver at 10 mg/kg, ip administered as bolus dose by LC-MS/MS analysis. It is filed as ADME, organism-based. Also on record: dose 10 mg/kg, route intraperitoneal. The settings on record: in vivo. In short, it runs like this: as §1
The subject of data set [5] is Brain. Nature of the data set: Drug uptake in mouse brain at 10 mg/kg, ip administered as bolus dose measured at 60 mins by LC-MS/MS analysis. It is filed as ADME, organism-based. The settings on record: in vivo, 1 h. In short, it runs like this:
as §1

The species named for data set [6] is Mus musculus. Briefly: Antagonist activity at NMDA receptor in Nras driven p53 deficient mouse HCC cell membranes assessed as Abcb1 protein expression levels at 10 uM by […] analysis relative to control. Also on record: scale not given: the % may be the effect or the level left. In short, it runs like this: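 Mouse Nras-driven p53−/− HCC cells in DMEM with 10% FBS, exposed 48 h with or without 10 μM antagonist, washed, pelleted and snap-frozen. Crude membrane fraction isolated. 50 μg protein reduced, alkylated, precipitated, then Lys-C digested (3 h, rt) and trypsin digested (1:100, 37°C, 16 h). One unique peptide per transporter quantified by multiplexed SRM/MRM LC-MS/MS against stable isotope-labelled standards. Unpaired two-tailed t-test versus control, n=4.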

Data set [7] is filed under the species Mus musculus. Nature of the data set: Antagonist activity at NMDA receptor in Nras driven p53 deficient mouse HCC cell membranes assessed as Slc7a5 protein expression levels at 10 uM by SMR/MRM analysis relative to control. The arrangement: scale not given: the % may be the effect or the level left. In short, it runs like this:
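Nras p53−/− mouse HCC cells were exposed to 10 μM for 48 h, washed, and pelleted. Crude membrane fractions (50 μg protein) were denatured in guanidine, reduced/alkylated and precipitated. They were then digested with Lys-C (rt, 3 h) and trypsin (37 °C, 16 h) with stable-isotope peptide standards. Slc7a5 was quantified by multiplexed SRM/MRM LC-MS/MS, one unique peptide per protein. Mean ± SEM, n=4, versus control.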

The species named for data set [8] is Mus musculus. Nature of the data set: Antagonist activity at NMDA receptor in Nras driven p53 deficient mouse HCC cell membranes assessed as decrease in Abcb1 protein expression levels by measuring [3H]-digoxin accumulation at 10 uM preincubated for 24 hrs followed by compound wash out and addition of [3H]-digoxin measured after 30 mins by scintillation counting method relative to control. Also on record: scale not given: the % may be the effect or the level left. In short, it runs like this:
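Nras p53−/− HCC cells (1 × 10⁵/well) were pretreated 24 h with or without 10 μM. They were then washed 3× in warm HBSS (choline chloride, pH 7.4) and incubated at 37 °C with probe in HBSS. Incubation was 30 min for [3H]-digoxin, 20 μM fluorescein or 10 μM sorafenib, and 5 min for [14C]-L-leucine or [14C]-D-glucose. Cells were washed ice-cold and lysed in 0.1 M NaOH. Read-out was scintillation, fluorescence or LC-MS/MS, normalized to protein.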

The species named for data set [9] is Mus musculus. Briefly: Antagonist activity at NMDA receptor in Nras driven p53 deficient mouse HCC cell membranes assessed as potentiation of 1 uM sorafenib-mediated antiproliferative activity by measuring cell viability at 100 uM after 72 hrs by resazurin assay (reference value: […] +/- […]%). (The colour change of resazurin is a common sign of viable cells or microbes.)

On to `Cl.O=C(O)c1cc([C@H]2CCN[C@@H]2C(=O)O)ccc1Cl`, for which the values for the Ki in [1] and in [2] were 0.63 µM and 24 µM, respectively. Also, in [1], the pKi – broadly, the negative decadic logarithm of the Ki, by convention in mol/L – turned out to be 6.22. Besides, the IC50 (usually the concentration needed to halve the response being measured) in data set [2] came to 110 µM. In data set [3], the Tmax – broadly, the time from dosing to the highest level – is listed as 15 min. The compound also had a Cmax in data set [4] of 8.7 nmol/g. In data set [5], this compound yielded a Drug uptake of 0.1 nmol/g. Also, the Activity was 39% in data set [6], 24% in data set [7], 149% in data set [8] and 33% in data set [9].
